From ChEMBL document CHEMBL4842320, “Cryptic Biosynthesis of the Berkeleypenostatins from Coculture of Extremophilic Penicillium sp” (J Nat Prod, 2021)
Values after ≈ are worked out from the molar mass of the structure shown. Active and inactive are the calls of the source. The calls are words filed in the database; no cut-off is given here.

Key:
Staphylococcus aureus [1] = assay: Antibacterial activity against wild-type Staphylococcus aureus assessed as minimum inhibitory concentration by alamar blue dye based broth microdilution method; format: functional
Staphylococcus aureus [2] = assay: Antibacterial activity against multidrug resistant strains of Staphylococcus aureus assessed as minimum inhibitory concentration by alamar blue dye based broth microdilution method; format: functional
Bacillus anthracis = assay: Antibacterial activity against Bacillus anthracis assessed as minimum inhibitory concentration by alamar blue dye based broth microdilution method; format: functional
Stromelysin-1 = Stromelysin-1 (Homo sapiens, UniProt P08254); assay: Inhibition of MMP-3 (unknown origin)
Sequence of Stromelysin-1 (P08254 whole entry): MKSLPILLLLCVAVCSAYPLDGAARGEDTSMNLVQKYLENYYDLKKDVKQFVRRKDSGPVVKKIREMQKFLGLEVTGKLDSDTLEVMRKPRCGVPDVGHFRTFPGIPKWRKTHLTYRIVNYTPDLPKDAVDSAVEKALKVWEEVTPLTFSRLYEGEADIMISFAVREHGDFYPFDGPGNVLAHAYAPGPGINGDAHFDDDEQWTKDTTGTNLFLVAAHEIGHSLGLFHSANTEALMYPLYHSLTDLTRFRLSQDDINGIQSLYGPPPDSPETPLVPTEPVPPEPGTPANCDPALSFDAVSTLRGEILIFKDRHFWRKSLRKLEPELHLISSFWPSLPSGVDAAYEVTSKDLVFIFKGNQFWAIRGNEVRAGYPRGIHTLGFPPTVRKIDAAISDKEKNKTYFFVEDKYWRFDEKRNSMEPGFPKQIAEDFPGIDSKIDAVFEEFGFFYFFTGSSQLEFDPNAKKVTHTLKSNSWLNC
Procedure, shortened: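 MMP-3 inhibition measured with a commercial MMP-3 drug discovery kit.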

[3] = test system: Panel NCI-60 (60 carcinoma cell lines); assay: Anticancer activity against human Panel NCI-60 (60 carcinoma cell lines) assessed as total growth inhibition at 1 to 10 uM measured after 48 hrs by SRB assay; format: functional, cell-based; settings: dose 1-10 µM
Procedure, shortened: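 NCI Developmental Therapeutics Program 60-human-tumour-cell-line five-dose screen, with total growth inhibition (TGI) as the end-point.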

HPAF-II [4] = assay: Cytotoxicity against human HPAF-II cells assessed as reduction in cell viability at upto 50 uM by MTT assay; format: functional, cell-based; settings: dose microM <=50
Procedure, shortened: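 Vybrant MTT proliferation assay on HPAF-II cells harvested with 0.25% trypsin/0.53 mM EDTA, with viability checked after harvest. Compounds were tested up to 50 μM.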

HPAF-II [5] = assay: Antiinvasive activity against human HPAF-II cells assessed as reduction in cell invasion at 1.25 uM measured upto 24 hrs by CMFDA dye staining based fluorescence assay; format: functional; settings: time hrs <=24
Procedure, shortened: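 Matrigel-coated invasion inserts with 8 μm pores. HPAF-II cells were harvested, resuspended in serum-free DMEM and labelled with CellTracker CMFDA. Compound was diluted in serum-free DMEM to a final 1.25 μM. Run in triplicate, with untreated cells as control and NNGH as positive control.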

HPAF-II [6] = assay: Inhibition of cell migration in human HPAF-II cells at 1.25 uM measured upto 24 hrs by CMFDA dye staining based fluorescence assay; format: functional; settings: time hrs <=24
Procedure, shortened: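 Fluoroblok 96-well insert migration kinetics. HPAF-II cells were harvested at ~80% confluency, resuspended at 5 ×10^5 cells/mL in serum-free DMEM and stained with CellTracker CMFDA. Compound was present at a final 1.25 μM over 24 h. Run in triplicate, with untreated cells as control and NNGH as positive control.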

SMILES	MIC (Staphylococcus aureus [1]) [µg/mL]	MIC (Staphylococcus aureus [2]) [µg/mL]	MIC (Bacillus anthracis) [µg/mL]	IC50 (Stromelysin-1) [µM]	Activity [3]	Activity (HPAF-II [4])	Activity (HPAF-II [5])	inhibition at 1.25 µM (HPAF-II [6]) [%]
CCCCCCC/C=C/[C@@H]1O[C@@]2(O)C(=O)C=C3C[C@H](O[C@@H]4O[C@H](CO)[C@@H](O)[C@H](O)[C@H]4O)C[C@H]3[C@@H]2C=C1C	4 (≈ 7.65 µM)	4 (≈ 7.65 µM)	4 (≈ 7.65 µM)	50	Active	inactive	inactive	30
CCCCCCC/C=C/[C@@H]1O[C@]23C(=O)C[C@@]4(C[C@H](O[C@@H]5O[C@H](CO)[C@@H](O)[C@H](O)[C@H]5O)C[C@H]4[C@@H]2C=C1C)OC3=O					inactive	inactive	inactive	30
CCCCCCC/C=C/[C@@H]1O[C@@]2(O)C(=O)C=C3C[C@@H](O[C@@H]4O[C@H](CO)[C@@H](O)[C@H](O)[C@H]4O)C[C@H]3[C@@H]2C=C1C	17 (≈ 32.5 µM)	17 (≈ 32.5 µM)	17 (≈ 32.5 µM)					
O=C(O)c1cn(C2CC2)c2cc(N3CCNCC3)c(F)cc2c1=O [CIPROFLOXACIN]			0.064 (≈ 0.193 µM)					
